# Data taken from ChEMBL document CHEMBL4177752, “Discovery of Novel Schizocommunin Derivatives as Telomeric G-Quadruplex Ligands That Trigger Telomere Dysfunction and the Deoxyribonucleic Acid (DNA) Damage Response” (J Med Chem, 2018).
# Activity calls are given as the source filed them. No cut-off for these calls is given here.
# Key:
# Quadruplex DNA [1] = assay: Stabilization of F21T telomeric G-quadruplex DNA (unknown origin) assessed as change in melting temperature at 1 uM by FRET assay; assay type: nucleic-acid assay
# Summary of the method: (§1)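 FRET melting: 0.2 µM F21T or F10T (FAM/TAMRA-labelled), with or without 1.0 µM ligand, in 10 mM Tris-HCl pH 7.4 with 60 mM KCl. Excitation 470 nm, emission 530 nm, read every 1 °C from 37–99 °C at 1 °C/min with a 30 s hold. ΔTm = Tm(DNA+ligand) − Tm(DNA).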
# [2] = Stabilization of F10T hairpin duplex DNA (unknown origin) assessed as change in melting temperature at 1 uM by FRET assay; summary of the method: as §1
# Quadruplex DNA [3] = assay: Binding affinity to HTG21 telomeric G-quadruplex DNA (unknown origin) by SPR method; assay type: nucleic-acid assay
# Summary of the method: (§2)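 SPR: biotinylated HTG21 or hairpin DNA (200 nM) was folded in 50 mM Tris-HCl pH 7.4 with 100 mM KCl and captured to about 1,000 RU on an NLC chip against a blank reference cell. Ligand at 0.625–40 µM was injected at 25 µL/min (400 s association, 300 s dissociation) at 25 °C. The chip was regenerated with 1 M KCl and blank sensorgrams were subtracted.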
# [4] = Binding affinity to hairpin duplex DNA (unknown origin) at 40 uM by SPR method; summary of the method: as §2
# HeLa = assay: Antiproliferative activity against human HeLa cells after 48 hrs by MTT assay; assay type: functional, cell-based
# Summary of the method: (§3)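 Cells seeded at 5.0×10^3 per well and exposed to a range of compound concentrations for 48 h. MTT (2.5 mg/mL solution) was then added for 4 h, formazan was dissolved in DMSO, and OD was read at 570 nm. HL-60 was grown in RPMI-1640 with 10% FBS, the other lines in DMEM with 10% FBS, at 37 °C and 5% CO2. Triplicates; IC50 taken from mean OD versus concentration curves.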
# SiHa = assay: Antiproliferative activity against human SiHa cells after 48 hrs by MTT assay; assay type: functional, cell-based; summary of the method: as §3
# HL-60 = assay: Antiproliferative activity against human HL60 cells after 48 hrs by MTT assay; assay type: functional, cell-based; details: HL-60, 48 h; summary of the method: as §3
# A549 = assay: Antiproliferative activity against human A549 cells after 48 hrs by MTT assay; assay type: functional, cell-based; details: A549, 48 h; summary of the method: as §3
# U2OS = assay: Antiproliferative activity against human U2OS cells after 48 hrs by MTT assay; assay type: functional, cell-based; summary of the method: as §3
structure (smiles),measurement,setting,value
O=C1Nc2ccccc2/C1=C/c1nc2cc(NCCCN3CCOCC3)c(F)cc2c(=O)[nH]1,ΔTm,Quadruplex DNA [1],8.6 °C
same,ΔTm,[2],0.1 °C
same,Kd,Quadruplex DNA [3],> 40 µM
same,Activity,[4],inactive
same,IC50,HeLa,> 50 µM
same,IC50,SiHa,> 50 µM
same,IC50,HL-60,> 50 µM
same,IC50,A549,> 50 µM
same,IC50,U2OS,> 50 µM
O=C1Nc2cc(N3CCOCC3)c(F)cc2/C1=C/c1nc2cc(NCCCN3CCOCC3)c(F)cc2c(=O)[nH]1,ΔTm,Quadruplex DNA [1],5.2 °C
same,ΔTm,[2],0.2 °C
same,Kd,Quadruplex DNA [3],> 40 µM
same,Activity,[4],inactive
same,IC50,HeLa,> 50 µM
same,IC50,SiHa,> 50 µM
same,IC50,HL-60,> 50 µM
same,IC50,A549,> 50 µM
same,IC50,U2OS,> 50 µM
CCN(CC)CCCNc1cc2nc(/C=C3\C(=O)Nc4ccccc43)[nH]c(=O)c2cc1F,ΔTm,Quadruplex DNA [1],10 °C
same,ΔTm,[2],0.1 °C
same,Kd,Quadruplex DNA [3],> 40 µM
same,Activity,[4],inactive
same,IC50,HeLa,> 50 µM
same,IC50,SiHa,23.4 µM
same,IC50,HL-60,7.5 µM
same,IC50,A549,8.6 µM
same,IC50,U2OS,12.6 µM
CN1CCN(c2cc3c(cc2F)/C(=C/c2nc4cc(NCCCN5CCCC5)c(F)cc4c(=O)[nH]2)C(=O)N3)CC1,ΔTm,Quadruplex DNA [1],23.6 °C
same,ΔTm,[2],0.3 °C
same,Kd,Quadruplex DNA [3],7.9 µM
same,Activity,[4],inactive
same,IC50,HeLa,9 µM
same,IC50,SiHa,9.4 µM
same,IC50,HL-60,2.9 µM
same,IC50,A549,25.3 µM
same,IC50,U2OS,16.4 µM
CN(C)CCCNc1ccc2c(=O)[nH]c(/C=C3\C(=O)Nc4cc(N5CCN(C)CC5)ccc43)nc2c1,ΔTm,Quadruplex DNA [1],16.5 °C
same,ΔTm,[2],0.1 °C
same,Kd,Quadruplex DNA [3],> 40 µM
same,Activity,[4],inactive
same,IC50,HeLa,49 µM
same,IC50,SiHa,11.5 µM
same,IC50,HL-60,4.3 µM
same,IC50,A549,19 µM
same,IC50,U2OS,14.1 µM
CN1CCN(c2cc3c(cc2F)/C(=C/c2nc4cc(NCCCn5ccnc5)c(F)cc4c(=O)[nH]2)C(=O)N3)CC1,ΔTm,Quadruplex DNA [1],11.5 °C
same,ΔTm,[2],0.5 °C
same,Kd,Quadruplex DNA [3],21 µM
same,Activity,[4],inactive
same,IC50,HeLa,> 50 µM
same,IC50,SiHa,> 50 µM
same,IC50,HL-60,> 50 µM
same,IC50,A549,> 50 µM
same,IC50,U2OS,> 50 µM
CN(C)CCNc1cc2nc(/C=C3\C(=O)Nc4cc(N5CCN(C)CC5)ccc43)[nH]c(=O)c2cc1F,ΔTm,Quadruplex DNA [1],18 °C
same,ΔTm,[2],0.2 °C
same,Kd,Quadruplex DNA [3],> 40 µM
same,Activity,[4],inactive
same,IC50,HeLa,15.7 µM
same,IC50,SiHa,3.4 µM
same,IC50,HL-60,7.8 µM
same,IC50,A549,2.2 µM
same,IC50,U2OS,6.3 µM
CN1CCN(c2cc3c(cc2F)/C(=C/c2nc4cc(N5CCN(C)CC5)c(F)cc4c(=O)[nH]2)C(=O)N3)CC1,ΔTm,Quadruplex DNA [1],12.2 °C
same,ΔTm,[2],0.1 °C
same,Kd,Quadruplex DNA [3],> 40 µM
same,Activity,[4],inactive
same,IC50,HeLa,> 50 µM
same,IC50,SiHa,> 50 µM
same,IC50,HL-60,12.3 µM
same,IC50,A549,> 50 µM
same,IC50,U2OS,> 50 µM
CN(C)CCCNc1cc2nc(/C=C3\C(=O)Nc4cc(N(C)CCCN(C)C)c(F)cc43)[nH]c(=O)c2cc1F,ΔTm,Quadruplex DNA [1],18.2 °C
same,ΔTm,[2],0.3 °C
same,Kd,Quadruplex DNA [3],18 µM
same,Activity,[4],inactive
same,IC50,HeLa,7.1 µM
same,IC50,SiHa,2.9 µM
same,IC50,HL-60,6.5 µM
same,IC50,A549,14.3 µM
same,IC50,U2OS,8.3 µM
CCN(CC)CCNc1cc2nc(/C=C3\C(=O)Nc4cc(N5CCN(C)CC5)c(F)cc43)[nH]c(=O)c2cc1F,ΔTm,Quadruplex DNA [1],23.1 °C
same,ΔTm,[2],0.3 °C
same,Kd,Quadruplex DNA [3],22 µM
same,Activity,[4],inactive
same,IC50,HeLa,9 µM
same,IC50,SiHa,12.4 µM
same,IC50,HL-60,1.7 µM
same,IC50,A549,6.1 µM
same,IC50,U2OS,8.2 µM
CN(C)CCCN(C)c1cc2c(cc1F)/C(=C/c1nc3cc(N4CCN(C)CC4)c(F)cc3c(=O)[nH]1)C(=O)N2,ΔTm,Quadruplex DNA [1],15.6 °C
same,ΔTm,[2],0.2 °C
same,Kd,Quadruplex DNA [3],> 40 µM
same,Activity,[4],inactive
same,IC50,HeLa,12.8 µM
same,IC50,SiHa,3.5 µM
same,IC50,HL-60,3.2 µM
same,IC50,A549,10.4 µM
same,IC50,U2OS,9.4 µM
CN(C)CCCNc1cc2nc(/C=C3\C(=O)Nc4ccccc43)[nH]c(=O)c2cc1F,ΔTm,Quadruplex DNA [1],11.8 °C
same,ΔTm,[2],0.2 °C
same,Kd,Quadruplex DNA [3],> 40 µM
same,Activity,[4],inactive
same,IC50,HeLa,13.4 µM
same,IC50,SiHa,17.1 µM
same,IC50,HL-60,3.2 µM
same,IC50,A549,14.8 µM
same,IC50,U2OS,18.7 µM
O=C1Nc2cc(N3CCOCC3)c(F)cc2/C1=C/c1nc2cc(NCCCN3CCCC3)c(F)cc2c(=O)[nH]1,ΔTm,Quadruplex DNA [1],8.4 °C
same,ΔTm,[2],0.3 °C
same,Kd,Quadruplex DNA [3],> 40 µM
same,Activity,[4],inactive
same,IC50,HeLa,> 50 µM
same,IC50,SiHa,42.5 µM
same,IC50,HL-60,3.8 µM
same,IC50,A549,> 50 µM
same,IC50,U2OS,> 50 µM
CCN(CC)CCCNc1cc2nc(/C=C3\C(=O)Nc4cc(N5CCOCC5)c(F)cc43)[nH]c(=O)c2cc1F,ΔTm,Quadruplex DNA [1],9 °C
same,ΔTm,[2],0.1 °C
same,Kd,Quadruplex DNA [3],> 40 µM
same,Activity,[4],inactive
same,IC50,HeLa,34.3 µM
same,IC50,SiHa,43.6 µM
same,IC50,HL-60,4.2 µM
same,IC50,A549,> 50 µM
same,IC50,U2OS,32.4 µM
CN1CCN(CCCNc2cc3nc(/C=C4\C(=O)Nc5cc(N6CCN(C)CC6)c(F)cc54)[nH]c(=O)c3cc2F)CC1,ΔTm,Quadruplex DNA [1],19.8 °C
same,ΔTm,[2],0.1 °C
same,Kd,Quadruplex DNA [3],9.6 µM
same,Activity,[4],inactive
same,IC50,HeLa,8.8 µM
same,IC50,SiHa,2.8 µM
same,IC50,HL-60,3.3 µM
same,IC50,A549,9.7 µM
same,IC50,U2OS,12.7 µM
CN(C)CCCN(CCCN(C)C)c1cc2nc(/C=C3\C(=O)Nc4ccccc43)[nH]c(=O)c2cc1F,ΔTm,Quadruplex DNA [1],12.6 °C
same,ΔTm,[2],0.2 °C
same,Kd,Quadruplex DNA [3],23 µM
same,Activity,[4],inactive
same,IC50,HeLa,48.6 µM
same,IC50,SiHa,10.1 µM
same,IC50,HL-60,16.1 µM
same,IC50,A549,> 50 µM
same,IC50,U2OS,> 50 µM
CN(C)CCCN(C)c1cc2c(cc1F)/C(=C/c1nc3cc(NCCN(C)C)c(F)cc3c(=O)[nH]1)C(=O)N2,ΔTm,Quadruplex DNA [1],20.1 °C
same,ΔTm,[2],0.3 °C
same,Kd,Quadruplex DNA [3],14 µM
same,Activity,[4],inactive
same,IC50,HeLa,22.6 µM
same,IC50,SiHa,7.6 µM
same,IC50,HL-60,5.6 µM
same,IC50,A549,12.4 µM
same,IC50,U2OS,9.2 µM
CN1CCN(c2cc3c(cc2F)/C(=C/c2nc4cc(NCCN5CCCC5)c(F)cc4c(=O)[nH]2)C(=O)N3)CC1,ΔTm,Quadruplex DNA [1],22.7 °C
same,ΔTm,[2],0.1 °C
same,Kd,Quadruplex DNA [3],21 µM
same,Activity,[4],inactive
same,IC50,HeLa,10.5 µM
same,IC50,SiHa,9.3 µM
same,IC50,HL-60,2.7 µM
same,IC50,A549,5.6 µM
same,IC50,U2OS,7.1 µM
CCN(CC)CCCNc1cc2nc(/C=C3\C(=O)Nc4cc(N5CCN(C)CC5)c(F)cc43)[nH]c(=O)c2cc1F,ΔTm,Quadruplex DNA [1],25.3 °C
same,ΔTm,[2],0.1 °C
same,Kd,Quadruplex DNA [3],4.9 µM
same,Activity,[4],inactive
same,IC50,HeLa,9.6 µM
same,IC50,SiHa,7.9 µM
same,IC50,HL-60,5.7 µM
same,IC50,A549,6.1 µM
same,IC50,U2OS,10.2 µM
